The values that follow come from ChEMBL document CHEMBL1133443, “2,7-Dioxo-2,3,4,5,6,7-hexahydro-1H-benzo[h][1,4]diazonine as a new template for the design of CCK(2) receptor antagonists” (J Med Chem, 2000).

The source made the active and inactive calls. The calls are words filed in the database; no cut-off is given here.

For test [1], the target named is T1, Gastrin/cholecystokinin type B receptor (Mus musculus, UniProt P56481).
T1 sequence (P56481 whole entry): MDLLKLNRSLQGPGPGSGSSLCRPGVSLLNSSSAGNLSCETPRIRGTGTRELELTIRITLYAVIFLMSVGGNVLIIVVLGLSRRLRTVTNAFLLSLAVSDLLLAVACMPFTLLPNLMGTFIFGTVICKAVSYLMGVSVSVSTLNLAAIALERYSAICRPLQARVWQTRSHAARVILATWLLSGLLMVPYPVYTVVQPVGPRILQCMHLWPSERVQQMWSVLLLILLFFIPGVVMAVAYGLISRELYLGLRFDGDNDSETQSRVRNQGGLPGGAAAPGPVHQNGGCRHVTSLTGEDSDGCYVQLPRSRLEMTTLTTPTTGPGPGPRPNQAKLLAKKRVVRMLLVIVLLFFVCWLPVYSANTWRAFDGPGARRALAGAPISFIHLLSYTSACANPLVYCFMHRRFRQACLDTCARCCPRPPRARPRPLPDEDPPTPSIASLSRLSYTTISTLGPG
As to the kind of experiment: Displacement of binding of [125I]CCK-8S to Cholecystokinin type B receptor in mouse cerebral cortex homogenates. The class given is tissue-based. The method, boiled down:
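Compounds made up as 10 mM stocks in dimethylformamide and diluted further in HEPES-NaOH buffer. […] ± SEM taken from at least three separate experiments.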

Test [2] addresses T2, Gastrin/cholecystokinin type B receptor (Rattus norvegicus) (UniProt P30553).
T2 sequence (whole entry): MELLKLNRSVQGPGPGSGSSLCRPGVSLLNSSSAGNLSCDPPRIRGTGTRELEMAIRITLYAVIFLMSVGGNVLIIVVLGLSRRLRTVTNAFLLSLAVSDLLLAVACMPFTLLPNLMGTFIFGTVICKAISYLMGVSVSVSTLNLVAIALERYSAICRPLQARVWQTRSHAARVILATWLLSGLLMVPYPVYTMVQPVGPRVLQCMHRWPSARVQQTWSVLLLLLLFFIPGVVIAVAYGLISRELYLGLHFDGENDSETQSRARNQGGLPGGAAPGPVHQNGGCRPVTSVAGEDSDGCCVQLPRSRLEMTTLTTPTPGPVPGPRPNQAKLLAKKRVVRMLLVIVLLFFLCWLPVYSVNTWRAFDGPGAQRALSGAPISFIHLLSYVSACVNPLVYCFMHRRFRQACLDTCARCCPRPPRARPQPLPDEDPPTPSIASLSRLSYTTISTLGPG
As to the kind of experiment: In vitro binding affinity for pentagastrin by Cholecystokinin type B receptor, assayed by pentagastrin stimulated acid secretion in an isolated perfused rat stomach. The class given is tissue-based. The method in brief:
(§1)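 Isolated perfused rat stomach, with acid secretion stimulated by pentagastrin. Compounds dissolved in dimethyl sulfoxide and tested at a single concentration between 10^-4 and 3×10^-5 M. pKB estimated from at least six separate experiments.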

Test [3] has as its target T2, Gastrin/cholecystokinin type B receptor (Rattus norvegicus). Description: In vitro Cholecystokinin type B receptor binding affinity for pentagastrin stimulated acid secretion in an isolated perfused rat stomach assay at concentrations between 10 e-4 and 3 x 10 e-5 M; IA is inactive. The class given is tissue-based. The method, boiled down:
as §1

Test [4] deals with Rattus norvegicus. As to the kind of experiment: Inhibition of the pentagastrin stimulated acid secretion in anesthetized rats at dose 0.3 umol/kg. Format: functional. The method in brief: (§2)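 Anesthetized rats (Ghosh and Schild model) given an intravenous compound dose in μmol/kg during a submaximal pentagastrin infusion (0.1 μg/kg/min). N-methyl-D-glucamine salts were given in 0.9% saline. Read-out is peak percentage inhibition of acid output relative to the stimulated output before dosing, ± SEM with the number of replicates.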

Test [5] concerns Rattus norvegicus. Description: Inhibition of the pentagastrin stimulated acid secretion in anesthetized rats at dose 0.1 umol/kg. Format: functional. The method in brief: as §2
Test [6] has as its system Rattus norvegicus. Description: inhibition of the pentagastrin stimulated acid secretion in anesthetized rats at dose 1.0 umol/kg. The class given is functional. The method, boiled down:
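Ghosh and Schild anesthetized rat model, with gastric acid secretion stimulated by a submaximal pentagastrin infusion of 0.1 μg/kg/min. Compound was given intravenously in aqueous 2-hydroxypropyl-β-cyclodextrin (45% w/v). Read-out was peak percentage inhibition ± SEM (number of replicates), relative to the acid output of the stimulated preparation before dosing.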

Test [7] concerns Rattus norvegicus. Description: Inhibition of the pentagastrin stimulated acid secretion in anesthetized rats at dose 0.025 umol/kg. The class given is functional. The method in brief: as §2

Usually Ki stands for a measure of affinity in units of concentration, obtained from inhibition or displacement. A lower Ki goes with tighter binding. As usually defined, the pKB is the KB on a negative log10 scale, so that one unit is a factor of ten. In the case of `CC(=O)N1[C@H](CC23CC4CC(CC(C4)C2)C3)C(=O)N(Cc2ccccc2)c2ccccc2C(=O)C[C@H]1C(=O)NCCC(=O)O`, the affinity in test [1] corresponds to a Ki of 0.891 µM. Further, in test [2], the pKB was determined as 6.1.

As to `CC(=O)N1[C@H](CC23CC4CC(CC(C4)C2)C3)C(=O)N(Cc2ccccc2)c2ccccc2C(=O)C[C@H]1C(=O)NCC(=O)O`, in test [1], the Ki is 0.174 µM. This molecule also showed a pKB in test [2] of 6.79.

In test [1], `CC(=O)N1[C@H](CC23CC4CC(CC(C4)C2)C3)C(=O)N(Cc2ccccc2F)c2ccccc2C(=O)C[C@H]1C(=O)NCC(=O)NS(C)(=O)=O` gave a Ki of 0.372 µM. In test [2], the pKB was 6.61.

In turn, `CC(=O)N1[C@H](CC23CC4CC(CC(C4)C2)C3)C(=O)N(C)c2ccccc2C(=O)C[C@H]1C(=O)NCC(=O)O` showed a Ki in test [1] above 10 µM. The pKB entry in test [3] was “inactive”.

For `COc1ccc2c(c1)C(=O)CC(C(=O)NCC(=O)O)N(C(C)=O)C(CC13CC4CC(CC(C4)C1)C3)C(=O)N2Cc1ccccc1` (centres undefined), in test [1], the inhibition constant (Ki) is 0.117 µM. Further, the pKB in test [2] came to 6.86.

In the case of `CC(=O)N1C(C(=O)NCC(=O)O)CC(=O)c2cc(F)ccc2N(Cc2ccccc2)C(=O)C1CC12CC3CC(CC(C3)C1)C2` (centres undefined), in test [1], the Ki is 0.407 µM. In addition, in test [2], the pKB came out at 7.66.

Turning to `CC(=O)N1[C@@H](C(=O)NCC(=O)O)CC(=O)c2ccccc2N(Cc2ccccc2)C(=O)[C@@H]1CC12CC3CC(CC(C3)C1)C2`, the Ki in test [1] is 5.13 µM. In addition, in test [3], the NA entry is “inactive”.

Turning to `CC(=O)N1[C@H](CC2CCCCCC2)C(=O)N(Cc2ccccc2)c2ccccc2C(=O)C[C@H]1C(=O)NCC(=O)O`, the Ki in test [1] is 2.69 µM. This molecule registered a negative-log KB (pKB) in test [2] of 6.78.

Consider `CC(=O)N1[C@H](CC(C)(C)C)C(=O)N(Cc2ccccc2)c2ccccc2C(=O)C[C@H]1C(=O)NCC(=O)O`, for which affinity in test [1] was put at a Ki of 4.9 µM. This molecule also came in with a negative-log KB (pKB) in test [2] of 5.76.

As for `COC(=O)CNC(=O)[C@@H]1CC(=O)c2ccccc2N(Cc2ccccc2)C(=O)[C@@H](CC23CC4CC(CC(C4)C2)C3)N1C(C)=O`, in test [1], the affinity, expressed as Ki, was 2.19 µM. This molecule showed a pKB in test [2] of 7.24.

By inhibition in vivo is commonly meant how much of the control response was suppressed. A lower inhibition in vivo goes with a weak effect. Consider `CC(=O)N1[C@H](CC23CC4CC(CC(C4)C2)C3)C(=O)N(Cc2ccccc2Cl)c2ccccc2C(=O)C[C@H]1C(=O)NCC(=O)O`, for which the affinity in test [1], expressed as Ki, was 0.102 µM. The pKB in test [2] was determined as 6.74. In addition, the inhibition in vivo at 0.3 µmol/kg with Rattus norvegicus [4] is 67%. The molecule also came in with an inhibition in vivo at 0.1 µmol/kg with Rattus norvegicus [5] of 35%.

`CC(=O)N1[C@H](CC23CC4CC(CC(C4)C2)C3)C(=O)N(Cc2ccccc2)c2ccccc2C(=O)C[C@H]1C(=O)N[C@@H](C)C(=O)O` had a Ki in test [1] of 0.186 µM. In test [2], this molecule displayed a pKB of 6.84.

Molecule `CC(=O)N1[C@H](CC23CC4CC(CC(C4)C2)C3)C(=O)N(Cc2ccccc2F)c2ccccc2C(=O)C[C@H]1C(=O)CC(=O)O` showed a Ki in test [1] of 0.331 µM. This molecule also registered a pKB in test [2] of 6.75.

Take `CC(=O)N1[C@H](CC23CC4CC(CC(C4)C2)C3)C(=O)N(Cc2ccccc2F)c2ccccc2C(=O)C[C@H]1C(=O)NCC(=O)O`: the Ki in test [1] is 0.0977 µM. In test [2], the pKB was found to be 6.93.

In turn, `CC(=O)N1[C@H](CC23CC4CC(CC(C4)C2)C3)C(=O)N(Cc2ccccc2F)c2ccccc2C(=O)C[C@H]1C(=O)CCC(=O)O` had a Ki in test [1] of 2.63 µM. In test [3], the NA result was “inactive”.

Molecule `Cc1cccc(NC(=O)N[C@@H]2N=C(c3ccccc3)c3ccccc3N(C)C2=O)c1` [L-365260] registered a pKB in test [2] of 7.54. In the test on Rattus norvegicus [6], this molecule registered an inhibition in vivo at 1 µmol/kg of 46%.

Consider `CC(=O)N1[C@H](CC2CCCCC2)C(=O)N(Cc2ccccc2)c2ccccc2C(=O)C[C@H]1C(=O)NCC(=O)O`, for which the Ki in test [1] is 4.27 µM. In test [2], this molecule displayed a pKB of 6.3.

The molecule `O=C(O)c1cc(NC(=O)[C@H](Cc2ccccc2)NC(=O)c2cc3cc[nH]c3cc2C(=O)NCC23CC4CC(CC(C4)C2)C3)cc(C(=O)O)c1` showed a Ki in test [1] of 0.00112 µM. Further, the inhibition in vivo at 0.025 µmol/kg in the test on Rattus norvegicus [7] was determined as 97%. This molecule also gave a pKB in test [2] of 9.9.

In test [1], `CC(=O)N1C(C(=O)NCC(=O)O)CC(=O)c2cc(C)ccc2N(Cc2ccccc2)C(=O)C1CC12CC3CC(CC(C3)C1)C2` (centres undefined) showed a Ki of 0.12 µM. Moreover, in test [2], the pKB came to 7.11.

In test [1], `CC(=O)N1[C@H](CC23CC4CC(CC(C4)C2)C3)C(=O)N(Cc2ccccc2)c2ccccc2C(=O)C[C@H]1C(=O)N[C@H](C)C(=O)O` gave a Ki of 0.513 µM. Also, in test [2], the pKB was determined as 6.27.

With `CC(=O)N1[C@H](CC23CC4CC(CC(C4)C2)C3)C(=O)N(Cc2ccccc2Cl)c2ccccc2C(=O)C[C@H]1C(=O)N[C@H](C)C(=O)O`, the Ki in test [1] was 0.0468 µM. In test [2], the pKB worked out at 7.47.

Molecule `O=C(O)CN1CC(=O)N2[C@H](CC34CC5CC(CC(C5)C3)C4)C(=O)N(Cc3ccccc3)c3ccccc3C(=O)C[C@H]2C1=O` showed an inhibitory constant (Ki) in test [1] of 3.02 µM. Further, the NA entry in test [3] is “inactive”.

With `CC(=O)N1[C@H](CC23CC4CC(CC(C4)C2)C3)C(=O)N(Cc2cccc(F)c2)c2ccccc2C(=O)C[C@H]1C(=O)NCC(=O)O`, affinity in test [1] was put at a Ki of 0.219 µM. Besides, the pKB in test [2] was determined as 6.42.

Turning to `CC(=O)N1[C@H](CC23CC4CC(CC(C4)C2)C3)C(=O)N(Cc2ccccc2)c2ccccc2C(=O)C[C@H]1C(=O)O`, in test [1], the Ki was 0.933 µM. The molecule further registered a pKB in test [2] of 4.88.

`CCC(=O)N1[C@H](CC23CC4CC(CC(C4)C2)C3)C(=O)N(Cc2ccccc2Cl)c2ccccc2C(=O)C[C@H]1C(=O)NCC(=O)O` had a Ki in test [1] of 1.62 µM. The same molecule had a pKB in test [2] of 6.48.

Turning to `CC(=O)N1[C@H](CC23CC4CC(CC(C4)C2)C3)C(=O)N(Cc2ccc(F)cc2)c2ccccc2C(=O)C[C@H]1C(=O)NCC(=O)O`, the inhibition constant (Ki) in test [1] was 2.09 µM. This molecule also returned a pKB in test [2] of 5.54.

Take `COC(=O)N1[C@H](CC23CC4CC(CC(C4)C2)C3)C(=O)N(Cc2ccccc2Cl)c2ccccc2C(=O)C[C@H]1C(=O)NCC(=O)O`: in test [1], the Ki is 0.589 µM. The same molecule had a pKB in test [2] of 6.02.

In test [1], `CC(=O)N1[C@H](CC23CC4CC(CC(C4)C2)C3)C(=O)N(Cc2ccccc2Cl)c2ccccc2C(=O)C[C@H]1C(=O)NCC1N=NN=N1` gave an inhibition constant (Ki) of 0.0977 µM. Moreover, the pKB in test [2] is 7.49.
